Measured values taken from ChEMBL document CHEMBL3244378, “Antiestrogens and antiestrogen metabolites: preparation of tritium-labeled (+/-)-cis-3-[p-(1,2,3,4-tetrahydro-6-methoxy-2-phenyl-1-naphthyl)phenoxyl]-1,2-propanediol (U-23469) and characterization and synthesis of a biologically important metabolite” (J Med Chem, 1979).

Key:
[1] = target: T1, Estrogen receptor (Rattus norvegicus) (UniProt P06211); assay: Displacement of [3H]-estradiol from estrogen receptor in rat uterine cytosol at 10^-4 to 10^-10 M after 16 hrs relative to estradiol; settings: Uterus
T1 sequence (whole entry): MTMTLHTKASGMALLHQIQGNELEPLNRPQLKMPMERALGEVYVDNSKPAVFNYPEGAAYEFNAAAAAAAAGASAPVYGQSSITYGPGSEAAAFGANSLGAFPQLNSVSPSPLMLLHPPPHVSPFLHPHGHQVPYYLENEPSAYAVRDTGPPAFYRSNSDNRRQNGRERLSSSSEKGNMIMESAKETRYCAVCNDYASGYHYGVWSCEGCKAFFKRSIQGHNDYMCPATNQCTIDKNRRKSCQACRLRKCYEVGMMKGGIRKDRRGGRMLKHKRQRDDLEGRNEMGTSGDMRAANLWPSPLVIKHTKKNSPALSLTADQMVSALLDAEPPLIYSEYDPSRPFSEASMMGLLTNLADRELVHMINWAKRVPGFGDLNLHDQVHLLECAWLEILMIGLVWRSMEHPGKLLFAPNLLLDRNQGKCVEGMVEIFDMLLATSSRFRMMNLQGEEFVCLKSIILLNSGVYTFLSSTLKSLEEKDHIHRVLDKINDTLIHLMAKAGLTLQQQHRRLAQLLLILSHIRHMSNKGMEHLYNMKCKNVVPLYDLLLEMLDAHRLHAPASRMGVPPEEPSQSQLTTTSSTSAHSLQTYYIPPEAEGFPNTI

[2] = Drug metabolism in rat uterine nuclear fraction assessed as 1-(p-Hydroxyphenyl)-2-phenyl-6-methoxy-1,2,3,4-tetrahydronaphthalene level at 25 ug, sc after 18 hrs by TLC analysis; assay type: ADME, organism-based; settings: in vivo
Serum = assay: Drug metabolism in rat serum assessed as metabolite level at 25 ug, sc after 1 hr by TLC analysis; assay type: ADME, organism-based; settings: in vivo
Method in brief: (§1)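 Immature rats given tritiated antiestrogen, 25 μg sc per rat. At 1 and 13 h, serum was prepared and extracted with ethyl acetate. Uteri were homogenized, the nuclear pellet washed three times, then extracted with ethanol. Extracts were concentrated, run on silica gel TLC in anesthetic ether–ethanol (98:2), and radioactivity counted by liquid scintillation.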

[3] = Drug metabolism in rat uterine nuclear fraction assessed as 1-[p-(2,3-Dihydroxyphenyl)phenyl]-2-phenyl-6-methoxy-1,2,3,4-tetrahydronaphthalene level at 25 ug, sc after 18 hrs by TLC analysis; assay type: ADME, organism-based; settings: in vivo
[4] = Drug metabolism in rat uterine nuclear fraction assessed as metabolite level at 25 ug, sc after 13 hrs by TLC analysis; assay type: ADME, organism-based; settings: in vivo
Method in brief: as §1

[5] = Drug metabolism in rat uterine nuclear fraction assessed as 3-(4-((1R,2S)-6-hydroxy-2-phenyl-1,2,3,4-tetrahydronaphthalen-1-yl)phenoxy)propane-1,2-diol level at 25 ug, sc after 18 hrs by TLC analysis; assay type: ADME, organism-based; settings: in vivo
[6] = Drug uptake in rat estrogen receptor expressing uterine at 25 ug, sc after 13 hrs by high salt sucrose density gradient analysis in presence of unlabeled estradiol; assay type: ADME, organism-based, Uterus; settings: in vivo
Method in brief: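 Rats pretreated 1 h in vivo with 5 μg unlabeled estradiol or saline vehicle, then given 25 μg tritiated antiestrogen sc. Uteri excised; washed 800g nuclear pellet extracted 1 h at 0 °C with buffer containing 0.4 M KCl. Extract charcoal-dextran treated, ¹⁴C ovalbumin and γ-globulin markers added. High-salt sucrose gradients spun 17 h, 4 °C, 270000g; 5S binding read.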

[7] = Drug metabolism in rat uterine nuclear fraction assessed as metabolite level at 25 ug, sc after 1 hr by TLC analysis; assay type: ADME, organism-based; settings: in vivo
Method in brief: as §1

[8] = Drug metabolism in rat uterine nuclear fraction assessed as (5R,6S)-5-(4-hydroxyphenyl)-6-phenyl-5,6,7,8-tetrahydronaphthalen-2-ol level at 25 ug, sc after 18 hrs by TLC analysis; assay type: ADME, organism-based; settings: in vivo

SMILES	RBA [1]	also measured
CC[C@H](c1ccc(O)cc1)[C@@H](CC)c1ccc(O)cc1	300	–
COc1ccc2c(c1)CC[C@@H]1[C@@H]2CC[C@]2(C)[C@@H](O)CC[C@@H]12	3	–
COc1ccc2c(c1)CC[C@H](c1ccccc1)[C@@H]2c1ccc(OCC(O)CO)cc1 (mixture of isomers)	0.1	Drug metabolism [2]: metabolite_detected; Drug metabolism (Serum): metabolite_detected; Drug metabolism [3]: metabolite_detected; Drug metabolism [4]: metabolite_detected; Drug metabolism [5]: metabolite_detected; Drug metabolism [6]: metabolite_detected; Drug metabolism [7]: metabolite_detected; Drug metabolism [8]: metabolite_detected
CC[C@H](c1ccc(O)cc1)[C@@H](CC)c1ccc(OC)cc1 (relative stereo)	19.3	–
CC[C@H](c1ccc(O)cc1)[C@@H](CC)c1ccc(OCC(O)CO)cc1 (relative stereo)	6.9	–

Continued, in another order:

RBA [1]	SMILES	also measured
0.24	COc1ccc2c(c1)CC[C@H](c1ccccc1)[C@@H]2c1ccc(O)cc1	–
39.1	OCC(O)COc1ccc([C@@H]2c3ccc(O)cc3CC[C@@H]2c2ccccc2)cc1 (stereo partly specified)	–
29.8	Oc1ccc([C@@H]2c3ccc(O)cc3CC[C@@H]2c2ccccc2)cc1	–
